# Results published in ChEMBL document CHEMBL1275589, “Molecular epidemiology, sequence types, and plasmid analyses of KPC-producing Klebsiella pneumoniae strains in Israel” (2010).
# How the values were obtained:
# Klebsiella pneumoniae [1] = assay: Antimicrobial activity against carbapenem-resistant KPC-2 producing Klebsiella pneumoniae 365 transformant by agar dilution method; assay type: functional
# Klebsiella pneumoniae [2] = assay: Antimicrobial activity against KPC-3 producing Klebsiella pneumoniae 549 ST 327 expressing beta-lactamase TEM-1 and CTX-M-2 by agar dilution method; assay type: functional
# Klebsiella pneumoniae [3] = assay: Antimicrobial activity against carbapenem-resistant KPC-2 producing Klebsiella pneumoniae 531 transformant by agar dilution method; assay type: functional
# Klebsiella pneumoniae [4] = assay: Antimicrobial activity against KPC-3 producing Klebsiella pneumoniae 557 ST 258 expressing beta-lactamase TEM-1 by agar dilution method
# Klebsiella pneumoniae [5] = assay: Antimicrobial activity against carbapenem-resistant KPC-2 producing Klebsiella pneumoniae 526 transformant by agar dilution method; assay type: functional
# Klebsiella pneumoniae [6] = assay: Antimicrobial activity against carbapenem-resistant KPC-2 producing Klebsiella pneumoniae 523 ST 340 expressing beta-lactamase TEM-1, SHV-11 and OXA-2 by agar dilution method; assay type: functional
# Klebsiella pneumoniae [7] = assay: Antimicrobial activity against carbapenem-resistant KPC-2 producing Klebsiella pneumoniae 525 transformant by agar dilution method; assay type: functional
# Klebsiella pneumoniae [8] = assay: Antimicrobial activity against carbapenem-resistant KPC-2 producing Klebsiella pneumoniae 588 ST 340 expressing beta-lactamase TEM-1 and SHV-11 by agar dilution method; assay type: functional
# Klebsiella pneumoniae [9] = assay: Antimicrobial activity against carbapenem-resistant KPC-2 producing Klebsiella pneumoniae 365 ST 376 expressing beta-lactamase SHV-1, CTX-M-15 and OXA-4 by agar dilution method
# Klebsiella pneumoniae [10] = assay: Antimicrobial activity against carbapenem-resistant KPC-2 producing Klebsiella pneumoniae 469 ST 277 expressing beta-lactamase SHV-27, CTX-M-15 and OXA-4 by agar dilution method; assay type: functional
# Klebsiella pneumoniae [11] = assay: Antimicrobial activity against carbapenem-resistant KPC-2 producing Klebsiella pneumoniae 525 ST 376 expressing beta-lactamase SHV-1 by agar dilution method; assay type: functional
# Klebsiella pneumoniae [12] = assay: Antimicrobial activity against KPC-3 producing Klebsiella pneumoniae 549 transformant by agar dilution method; assay type: functional
# Klebsiella pneumoniae [13] = assay: Antimicrobial activity against carbapenem-resistant KPC-2 producing Klebsiella pneumoniae 588 transformant by agar dilution method; assay type: functional
# Klebsiella pneumoniae [14] = assay: Antimicrobial activity against KPC-3 producing Klebsiella pneumoniae 557 transformant by agar dilution method; assay type: functional
# Klebsiella pneumoniae [15] = assay: Antimicrobial activity against carbapenem-resistant KPC-2 producing Klebsiella pneumoniae 523 transformant by agar dilution method; assay type: functional
# Klebsiella pneumoniae [16] = assay: Antimicrobial activity against carbapenem-resistant KPC-2 producing Klebsiella pneumoniae 469 transformant by agar dilution method; assay type: functional
# Klebsiella pneumoniae [17] = assay: Antimicrobial activity against carbapenem-resistant KPC-2 producing Klebsiella pneumoniae 475 ST 277 expressing beta-lactamase SHV-27, CTX-M-15 and OXA-4 by agar dilution method; assay type: functional
# Klebsiella pneumoniae [18] = assay: Antimicrobial activity against carbapenem-resistant KPC-2 producing Klebsiella pneumoniae 531 ST 376 expressing beta-lactamase SHV-1 by agar dilution method; assay type: functional
# Klebsiella pneumoniae [19] = assay: Antimicrobial activity against carbapenem-resistant KPC-2 producing Klebsiella pneumoniae 526 ST 376 expressing beta-lactamase SHV-1 by agar dilution method; assay type: functional
# Escherichia coli [20] = assay: Antimicrobial activity against Escherichia coli Genehogs by agar dilution method; assay type: functional
# In short: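 Carbapenem MICs by agar dilution, interpreted per CLSI. FDA Enterobacteriaceae breakpoints applied: susceptible ≤2 μg/ml, intermediate 4 μg/ml, resistant ≥8 μg/ml. Transformants were made in recipient E. coli GeneHogs with purified plasmid DNA.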
# Klebsiella pneumoniae [21] = assay: Antimicrobial activity against carbapenem-resistant KPC-2 producing Klebsiella pneumoniae 475 transformant by agar dilution method; assay type: functional
# Klebsiella pneumoniae [22] = assay: Antimicrobial activity against carbapenem-resistant KPC-2 producing Klebsiella pneumoniae 531 transformant by Etest; assay type: functional
# Klebsiella pneumoniae [23] = assay: Antimicrobial activity against carbapenem-resistant KPC-2 producing Klebsiella pneumoniae 588 ST 340 expressing beta-lactamase TEM-1 and SHV-11 by Etest; assay type: functional
# Klebsiella pneumoniae [24] = assay: Antimicrobial activity against carbapenem-resistant KPC-2 producing Klebsiella pneumoniae 525 ST 376 expressing beta-lactamase SHV-1 by Etest; assay type: functional
# Klebsiella pneumoniae [25] = assay: Antimicrobial activity against carbapenem-resistant KPC-2 producing Klebsiella pneumoniae 531 ST 376 expressing beta-lactamase SHV-1 by Etest; assay type: functional
# Klebsiella pneumoniae [26] = assay: Antimicrobial activity against KPC-3 producing Klebsiella pneumoniae 549 transformant by Etest; assay type: functional
# Klebsiella pneumoniae [27] = assay: Antimicrobial activity against carbapenem-resistant KPC-2 producing Klebsiella pneumoniae 523 ST 340 expressing beta-lactamase TEM-1, SHV-11 and OXA-2 by Etest; assay type: functional
# Klebsiella pneumoniae [28] = assay: Antimicrobial activity against carbapenem-resistant KPC-2 producing Klebsiella pneumoniae 365 transformant by Etest; assay type: functional
# Klebsiella pneumoniae [29] = assay: Antimicrobial activity against carbapenem-resistant KPC-2 producing Klebsiella pneumoniae 523 transformant by Etest; assay type: functional
# Klebsiella pneumoniae [30] = assay: Antimicrobial activity against carbapenem-resistant KPC-2 producing Klebsiella pneumoniae 588 transformant by Etest; assay type: functional
# Klebsiella pneumoniae [31] = assay: Antimicrobial activity against carbapenem-resistant KPC-2 producing Klebsiella pneumoniae 475 transformant by Etest; assay type: functional
# Klebsiella pneumoniae [32] = assay: Antimicrobial activity against KPC-3 producing Klebsiella pneumoniae 549 ST 327 expressing beta-lactamase TEM-1 and CTX-M-2 by Etest; assay type: functional
# Klebsiella pneumoniae [33] = assay: Antimicrobial activity against carbapenem-resistant KPC-2 producing Klebsiella pneumoniae 526 transformant by Etest; assay type: functional
# Klebsiella pneumoniae [34] = assay: Antimicrobial activity against carbapenem-resistant KPC-2 producing Klebsiella pneumoniae 526 ST 376 expressing beta-lactamase SHV-1 by Etest; assay type: functional
# Klebsiella pneumoniae [35] = assay: Antimicrobial activity against carbapenem-resistant KPC-2 producing Klebsiella pneumoniae 475 ST 277 expressing beta-lactamase SHV-27, CTX-M-15 and OXA-4 by Etest; assay type: functional
# Klebsiella pneumoniae [36] = assay: Antimicrobial activity against KPC-3 producing Klebsiella pneumoniae 557 transformant by Etest; assay type: functional
# Klebsiella pneumoniae [37] = assay: Antimicrobial activity against carbapenem-resistant KPC-2 producing Klebsiella pneumoniae 469 ST 277 expressing beta-lactamase SHV-27, CTX-M-15 and OXA-4 by Etest; assay type: functional
# Klebsiella pneumoniae [38] = assay: Antimicrobial activity against carbapenem-resistant KPC-2 producing Klebsiella pneumoniae 525 transformant by Etest; assay type: functional
# Klebsiella pneumoniae [39] = assay: Antimicrobial activity against carbapenem-resistant KPC-2 producing Klebsiella pneumoniae 469 transformant by Etest; assay type: functional
# Escherichia coli [40] = assay: Antimicrobial activity against Escherichia coli Genehogs by Etest; assay type: functional
Molecule,MIC (Klebsiella pneumoniae [1]) [mg/L],MIC (Klebsiella pneumoniae [2]) [mg/L],MIC (Klebsiella pneumoniae [3]) [mg/L],MIC (Klebsiella pneumoniae [4]) [mg/L],MIC (Klebsiella pneumoniae [5]) [mg/L],MIC (Klebsiella pneumoniae [6]) [mg/L],MIC (Klebsiella pneumoniae [7]) [mg/L],MIC (Klebsiella pneumoniae [8]) [mg/L],MIC (Klebsiella pneumoniae [9]) [mg/L],MIC (Klebsiella pneumoniae [10]) [mg/L],MIC (Klebsiella pneumoniae [11]) [mg/L],MIC (Klebsiella pneumoniae [12]) [mg/L],MIC (Klebsiella pneumoniae [13]) [mg/L],MIC (Klebsiella pneumoniae [14]) [mg/L],MIC (Klebsiella pneumoniae [15]) [mg/L],MIC (Klebsiella pneumoniae [16]) [mg/L],MIC (Klebsiella pneumoniae [18]) [mg/L],MIC (Klebsiella pneumoniae [19]) [mg/L],MIC (Escherichia coli [20]) [mg/L],MIC (Klebsiella pneumoniae [21]) [mg/L],also measured
C[C@@H](O)[C@H]1C(=O)N2C(C(=O)O)=C(SCCNC=N)C[C@H]12 [IMIPENEM ANHYDROUS],8,0.75,4,128,8,32,4,32,32,32,32,4,8,4,8,8,32,32,0.094,8,MIC (Klebsiella pneumoniae [17]): 32 mg/L
C[C@H]1COc2c(N3CCN(C)CC3)c(F)cc3c(=O)c(C(=O)O)cn1c23.C[C@H]1COc2c(N3CCN(C)CC3)c(F)cc3c(=O)c(C(=O)O)cn1c23.O [LEVOFLOXACIN],< 0.12,> 8,< 0.25,> 8,< 0.12,> 8,< 0.25,> 8,> 8,< 0.25,> 8,< 0.25,< 0.12,< 0.25,0.25,< 0.25,> 8,> 8,0.006,< 0.12,–
C[C@@H](O)[C@H]1C(=O)N2C(C(=O)O)=C(S[C@@H]3CN[C@H](C(=O)N(C)C)C3)[C@H](C)[C@H]12 [MEROPENEM],4,8,4,128,4,32,4,64,64,32,64,2,4,4,4,4,64,64,0.012,4,MIC (Klebsiella pneumoniae [17]): 64 mg/L
COLISTIN,–,–,–,–,–,–,–,–,–,–,–,–,–,–,–,–,–,–,–,–,MIC (Klebsiella pneumoniae [22]): 0.032 mg/L; MIC (Klebsiella pneumoniae [23]): 0.19 mg/L; MIC (Klebsiella pneumoniae [24]): 0.125 mg/L; MIC (Klebsiella pneumoniae [25]): 0.125 mg/L; MIC (Klebsiella pneumoniae [26]): 0.032 mg/L; MIC (Klebsiella pneumoniae [27]): 0.125 mg/L; MIC (Klebsiella pneumoniae [28]): 0.032 mg/L; MIC (Klebsiella pneumoniae [29]): 0.047 mg/L; MIC (Klebsiella pneumoniae [30]): 0.047 mg/L; MIC (Klebsiella pneumoniae [31]): 0.032 mg/L; MIC (Klebsiella pneumoniae [32]): 0.125 mg/L; MIC (Klebsiella pneumoniae [33]): 0.032 mg/L; MIC (Klebsiella pneumoniae [34]): 0.125 mg/L; MIC (Klebsiella pneumoniae [35]): 0.19 mg/L; MIC (Klebsiella pneumoniae [36]): 0.032 mg/L; MIC (Klebsiella pneumoniae [37]): 0.125 mg/L; MIC (Klebsiella pneumoniae [38]): 0.032 mg/L; MIC (Klebsiella pneumoniae [39]): 0.032 mg/L; MIC (Escherichia coli [40]): 0.125 mg/L
GENTAMICIN,< 1,> 16,< 1,–,< 1,> 16,< 1,< 1,–,> 16,< 1,< 1,2,< 1,2,> 16,< 1,< 1,< 1,> 16,MIC (Klebsiella pneumoniae [17]): > 16 mg/L
